From ChEMBL document CHEMBL1811919, “Effects of β-glucosidase hydrolyzed products of harpagide and harpagoside on cyclooxygenase-2 (COX-2) in vitro” (Bioorg Med Chem, 2011)
pIC50: −log10 of the molar value. Calls of active or inactive are those of the source. No cut-off for these calls is given here.

How the values were obtained:
[1] = biological target: T1, Prostaglandin G/H synthase 1 (Ovis aries) (UniProt P05979); conditions: 50 uM
T1 sequence (whole entry): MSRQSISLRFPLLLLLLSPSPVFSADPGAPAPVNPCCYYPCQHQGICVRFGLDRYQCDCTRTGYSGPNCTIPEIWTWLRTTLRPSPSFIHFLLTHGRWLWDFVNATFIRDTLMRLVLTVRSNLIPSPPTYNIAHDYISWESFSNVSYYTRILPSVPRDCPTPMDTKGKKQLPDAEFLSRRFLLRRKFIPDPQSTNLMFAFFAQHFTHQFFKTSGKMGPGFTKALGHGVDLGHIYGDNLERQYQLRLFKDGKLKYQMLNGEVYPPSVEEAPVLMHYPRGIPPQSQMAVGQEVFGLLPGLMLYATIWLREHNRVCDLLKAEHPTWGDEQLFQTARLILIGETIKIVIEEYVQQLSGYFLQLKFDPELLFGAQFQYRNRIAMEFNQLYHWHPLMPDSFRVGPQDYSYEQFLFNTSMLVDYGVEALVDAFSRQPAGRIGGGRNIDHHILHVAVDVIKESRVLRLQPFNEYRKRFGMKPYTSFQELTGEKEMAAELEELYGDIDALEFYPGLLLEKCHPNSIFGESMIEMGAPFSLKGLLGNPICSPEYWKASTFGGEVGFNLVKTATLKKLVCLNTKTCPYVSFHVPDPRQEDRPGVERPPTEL

RAW264.7 [2] = assay: Inhibition of LPS-induced nitric oxide production in mouse RAW264.7 cells pre-incubated for 20 mins before LPS challenge measured 18 hrs post LPS challenge by Griess method; assay type: functional, cell-based
How it was run: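 RAW264.7 cells at 2 × 10⁵ cells/well, pretreated with test compound, aminoguanidine or vehicle for 20 min, then LPS co-incubation for a further 18 h. Supernatant mixed with Griess reagent (1% sulfanilamide plus 0.1% naphthylethylenediamine). Concentrations tested 2.5–100 μM.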

RAW264.7 [3] = assay: Inhibition of LPS-induced TNFalpha production in mouse RAW264.7 cells pre-incubated for 30 mins before LPS challenge measured 6 hrs post LPS challenge by ELISA; assay type: functional, cell-based
How it was run: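 RAW264.7 macrophages at 2 × 10⁵ cells/well, pretreated with test compound, dexamethasone or vehicle for 30 min, then co-incubated with LPS (100 ng/ml) for a further 6 h. Concentrations tested 2.5–100 μM.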

RAW264.7 [4] = assay: Effect on basal COX-2 mRNA expression in mouse RAW264.7 cells at 100 uM by RT-PCR; assay type: functional, cell-based
RAW264.7 [5] = assay: Inhibition of LPS-induced TNFalpha production in mouse RAW264.7 cells at 2.5 to 100 uM pre-incubated for 30 mins before LPS challenge measured 6 hrs post LPS challenge by ELISA; assay type: functional, cell-based
How it was run: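 RAW264.7 cells at 2 × 10⁵ per well pretreated with compound, dexamethasone or vehicle for 30 min, then co-incubated with LPS 100 ng/ml for a further 6 h before TNF-α measurement.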

RAW264.7 [6] = assay: Inhibition of LPS-induced nitric oxide production in mouse RAW264.7 cells at 2.5 to 100 uM pre-incubated for 20 mins before LPS challenge measured 18 hrs post LPS challenge by Griess method; assay type: functional, cell-based
How it was run: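 RAW264.7 cells at 2 × 10⁵ per well pretreated with compound, aminoguanidine or vehicle for 20 min, then co-incubated with LPS 1 µg/ml for a further 18 h. Supernatant mixed with Griess reagent (1% sulfanilamide, 0.1% naphthylethylenediamine) for nitrite read-out.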

[7] = biological target: T1, Prostaglandin G/H synthase 1 (Ovis aries); assay: Inhibition of ovine COX1 at 2.5 to 100 uM incubated for 10 mins by enzyme immunoassay
How it was run: (§1)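 Screening kit assay. Ovine COX-1 or human recombinant COX-2 with heme in reaction buffer, incubated with compound or DMSO for 10 min. Arachidonic acid added from a 10 mM stock, reaction 2 min at 37 °C. Stopped with 1 M HCl, then saturated SnCl2 for 5 min at room temperature. Prostaglandins quantified by EIA. Background from inactivated enzyme; DMSO taken as 100% activity. Mean ± SEM, Dunnett's test.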

RAW264.7 [8] = assay: Effect on basal COX-2 mRNA expression in mouse RAW264.7 cells at 20 uM by RT-PCR; assay type: functional, cell-based
[9] = biological target: T2, Prostaglandin G/H synthase 2 (Homo sapiens) (UniProt P35354); assay: Inhibition of human recombinant COX2 at 2.5 to 100 uM incubated for 10 mins by enzyme immunoassay
T2 sequence (whole entry): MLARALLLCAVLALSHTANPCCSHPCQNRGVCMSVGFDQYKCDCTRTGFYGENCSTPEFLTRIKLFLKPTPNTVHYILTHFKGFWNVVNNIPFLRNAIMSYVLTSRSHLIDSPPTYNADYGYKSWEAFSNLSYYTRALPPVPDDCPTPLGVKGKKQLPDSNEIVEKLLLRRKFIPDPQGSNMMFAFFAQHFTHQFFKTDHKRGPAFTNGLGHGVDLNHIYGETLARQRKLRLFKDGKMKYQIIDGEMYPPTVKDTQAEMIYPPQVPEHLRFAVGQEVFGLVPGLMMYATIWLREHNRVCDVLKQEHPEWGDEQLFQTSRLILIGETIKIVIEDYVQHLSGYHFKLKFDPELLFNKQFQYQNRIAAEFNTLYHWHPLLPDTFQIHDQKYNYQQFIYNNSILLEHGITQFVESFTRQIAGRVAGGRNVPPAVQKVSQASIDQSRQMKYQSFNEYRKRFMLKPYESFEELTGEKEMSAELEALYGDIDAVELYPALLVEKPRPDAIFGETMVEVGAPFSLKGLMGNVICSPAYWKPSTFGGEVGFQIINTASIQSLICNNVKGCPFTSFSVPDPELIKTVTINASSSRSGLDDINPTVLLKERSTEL
How it was run: as §1

RAW264.7 [10] = assay: Inhibition of LPS-induced COX-2 mRNA expression in mouse RAW264.7 cells at 100 uM pre-incubated for 3 hrs before LPS challenge measured 24 hrs post LPS challenge by RT-PCR; assay type: functional
How it was run: (§2)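 RAW 264.7 cells seeded at 2 × 10⁵ per well and grown to confluence, treated with compound or vehicle for 3 h, then stimulated with LPS 1 µg/ml for 24 h. Total RNA extracted; SYBR real-time RT-PCR, 40 cycles of 95 °C 15 s / 60 °C 1 min, samples in duplicate. Quantified by 2^-ΔΔCt, normalized to β-actin, fold change relative to untreated cells. TPCK 20 µM positive control.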

RAW264.7 [11] = assay: Cytotoxicity against mouse RAW264.7 cells at 2.5 to 100 uM after 18 hrs by MTT assay; assay type: cell-based; conditions: raw264.7, 18 h
How it was run: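 RAW 264.7 murine macrophages in 96-well plates co-incubated with compound or vehicle for 18 h. MTT added to […] final, then 4 h further incubation with DMSO; formazan read at 570 nm. Toxic if MTT metabolism more than 20% below control.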

[12] = biological target: T2, Prostaglandin G/H synthase 2 (Homo sapiens); assay: (§3) Inhibition of human recombinant COX2 incubated for 10 mins by enzyme immunoassay
How it was run: as §1

[13] = biological target: T3, Prostaglandin G/H synthase 2 (Homo sapiens, UniProt P35354); assay: as §3
T3 sequence (P35354 whole entry): T2 sequence (whole entry)
How it was run: as §1

RAW264.7 [14] = assay: Inhibition of LPS-induced COX-2 mRNA expression in mouse RAW264.7 cells at 20 uM pre-incubated for 3 hrs before LPS challenge measured 24 hrs post LPS challenge by RT-PCR; assay type: functional
How it was run: as §2

Compound	Activity (RAW264.7 [4])	inhibition (RAW264.7 [5])	inhibition (RAW264.7 [6])	inhibition [7]	Activity (RAW264.7 [8])	Activity (RAW264.7 [11])	other results
CC(=O)Oc1ccccc1C(=O)O							inhibition [1]: Active
N=C(N)NN							inhibition (RAW264.7 [2]): Active; inhibition (RAW264.7 [3]): Active
C[C@@H]1C[C@H]2[C@@H]3CCC4=CC(=O)C=C[C@]4(C)[C@@]3(F)[C@@H](O)C[C@]2(C)[C@@]1(O)C(=O)CO							inhibition (RAW264.7 [2]): Active; inhibition (RAW264.7 [3]): Active
C[C@]1(O)C[C@@H](O)[C@]2(O)C=CO[C@@H](O[C@H]3O[C@H](CO)[C@@H](O)[C@H](O)[C@H]3O)[C@@H]21	inactive	inactive	inactive	inactive	inactive		inhibition [9]: inactive; inhibition (RAW264.7 [10]): inactive
C[C@]1(O)C[C@@H](O)[C@]2(O)C=CO[C@@H](O[C@@H]3O[C@H](CO)[C@@H](O)[C@H](O)[C@H]3O)[C@@H]21 [HARPAGIDE]						Non-toxic	
C[C@]1(O)C[C@@H](O)[C@](O)(CC=O)[C@@H]1C=O	inactive	inactive	inactive	inactive	inactive	Non-toxic	inhibition [12]: Dose-dependent effect; pIC50 [13]: 4.36; inhibition at 100 µM (RAW264.7 [10]): 47.6%
C[C@]1(OC(=O)/C=C/c2ccccc2)C[C@@H](O)[C@]2(O)C=CO[C@@H](O[C@@H]3O[C@H](CO)[C@@H](O)[C@H](O)[C@H]3O)[C@@H]21 [HARPAGOSIDE]	inactive	inactive	inactive	inactive	inactive	Non-toxic	inhibition [9]: inactive; inhibition (RAW264.7 [10]): inactive
Cc1ccc(S(=O)(=O)N[C@@H](Cc2ccccc2)C(=O)CCl)cc1 [TPCK]							inhibition at 20 µM (RAW264.7 [14]): 59.5%
